From PubChem
In the library only some 2.2% were active in any assay of this set; here they are far more common.
Granule exo inh: blocks lytic granule exocytosis | 0.66% of 360,000 active | inhibition, % at 10 µM | TALL-104 LAMP-1 surface exposure, flow cytometry; cells stimulated with thapsigargin and PMA;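 active = inhibition above about 55%, limit read from the data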
ABHD5-PLIN5 inh: ABHD5-PLIN5 protein interaction inhibition; Q00G26+Q8WTS1; Split G. princeps luciferase complementation, luminescence, 4 h; inhibition, % at 4 µM; 0.78% of 360,000 active; AID 602281;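 active = inhibition above the mean inhibition across every tested compound plus 3 SD, cut at about 22% in these data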;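 note: 0% = DMSO only wells and the 100% control is not disclosed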
PfGluPho inh: PfG6PD (Plasmodium falciparum) enzyme inhibition | inhibition, % at 20 µM | 0.78% of 350,000 active | PfGluPho enzyme, NADPH resazurin-diaphorase fluorescence;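 active = inhibition reaching at least a set limit at 20 µM in the primary screen, cut at about 59% in these data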;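 note: 0% = DMSO wells with substrate and 100% = DMSO wells lacking glucose-6-phosphate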
HKDC1 inhibitor: blocks human hexokinase HKDC1 activity. Q2TB90. recombinant HKDC1, G6PDH/diaphorase resazurin coupled fluorescence. inhibition, % at 20 µM. 0.16% of 340,000 active. AID 493160;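 active = inhibition above about 35% when tested at 20 µM, limit read from the data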;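 note: plate controls were DMSO wells with enzyme for no effect and DMSO wells lacking enzyme for full effect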
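Assay system: recombinant HKDC1 hexokinase; detection: coupled resazurin fluorescence, excitation 525 nm, emission 613 nm; benchmarks: DMSO-plus-enzyme-mix negative control, buffer-substituted positive control; compound dosing: single 20 µM dose; schedule: 90 min at room temperature in dark; also added: glucose plus 1 mM ATP as hexokinase substrates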
ABHD5-PLIN5 conf: confirmation of human ABHD5-PLIN5 interaction inhibitors; shares compounds with ABHD5-PLIN5 inh; biochemical ABHD5-PLIN5 interaction, luminescence; inhibition, % at 4 µM; 67% of 2,200 active; AID 651612; in the data active = inhibition above about 23%;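 note: 0% = DMSO vehicle wells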
HNF4 split-luc: counter-screen for ABHD5-PLIN5 inhibitors: HNF4 split-luciferase. inhibition, % at 4 µM. 77% of 2,200 active. shares compounds with ABHD5-PLIN5 inh. HNF4 dimerization, luminescence, biochemical;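 active = mean inhibition across replicate wells exceeding the computed hit threshold, cut at about 13% in these data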;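 note: light from luciferase halves that rejoin when HNF4 fusion proteins dimerize; 0% = DMSO only wells and the 100% control is not given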
Target sequence (P41235 whole entry, looked up, the tested form may be a part): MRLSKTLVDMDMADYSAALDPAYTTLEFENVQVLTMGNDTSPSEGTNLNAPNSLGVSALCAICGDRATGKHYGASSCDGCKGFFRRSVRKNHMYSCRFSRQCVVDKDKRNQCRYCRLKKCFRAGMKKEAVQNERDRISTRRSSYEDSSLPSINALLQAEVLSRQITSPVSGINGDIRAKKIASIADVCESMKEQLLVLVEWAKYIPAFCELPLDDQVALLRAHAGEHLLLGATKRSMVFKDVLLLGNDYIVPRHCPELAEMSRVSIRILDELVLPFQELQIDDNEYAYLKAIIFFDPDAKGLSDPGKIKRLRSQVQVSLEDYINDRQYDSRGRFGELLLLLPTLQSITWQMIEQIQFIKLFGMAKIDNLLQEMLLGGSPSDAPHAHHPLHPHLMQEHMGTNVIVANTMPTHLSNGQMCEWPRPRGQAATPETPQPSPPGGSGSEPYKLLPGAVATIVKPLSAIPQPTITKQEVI
* = called active by the depositor; · = no result given.

SMILES	Granule exo inh	ABHD5-PLIN5 inh	PfGluPho inh	HKDC1 inhibitor	ABHD5-PLIN5 conf	HNF4 split-luc
CCC(c1nc2ccccc2[nH]1)n1c(=O)c(-c2ccco2)nc2ccccc21 (stereo not given)	-7	37*	·	·	59*	23*
O=S(=O)(c1ccc(F)c(F)c1)N1CCN(S(=O)(=O)c2cccs2)CC1	-3	-4	3	-8	·	·
CC(C)(C)c1ccc(/C=C(\C#N)C(=O)NC2CC2)cc1	1	28*	-8	10	47*	35*
Oc1c(C(Nc2nc3ccccc3s2)c2ccco2)ccc2cccnc12 (stereo not given)	11	45*	7	-29	20	14*
COc1ccc(C(=O)NC(=S)Nc2ccc(N3CCCC3)cc2)cc1	1	-3	2	-9	·	·
CCCCCCC=C1CCC(CN2CCCC2)C1=O (stereo not given)	-12	25*	·	·	84*	28*
Cn1c(=O)c2cc(NC(=O)NCCc3ccccc3)ccc2n1Cc1ccc(F)cc1	8	4	·	·	·	·
COc1ccc(C2CC(=O)C(CS(=O)(=O)c3ccccc3)C(=O)C2)cc1 (stereo not given)	1	42*	-10	-15	53*	102*
O=C(O)c1cc(-c2ccc3c(c2)OCO3)nc2ccc(Cl)cc12	3	7	28	-2	·	·
Cc1ccc2sc(N(CCCN(C)C)C(=O)c3ccc(Br)s3)nc2c1C	14	27*	31	2	16	3
COc1ccccc1NS(=O)(=O)c1cc(N)ccc1N1CCOCC1	-13	-3	55	-7	·	·
O=[N+]([O-])/C=C/c1cn(Cc2ccc(Cl)cc2)c2ccccc12	-2	45*	29	15	98*	83*
Cc1ccc(NN2C(=O)C=C(c3ccc(Cl)cc3)C2=O)cc1	39	95*	15	8	101*	107*
O=c1[nH][nH]c2c1[C@H](c1ccc(Cl)cc1)O[C@H](C1CC1)C2	13	23*	·	·	38*	25*
C=CCn1c(SCC(=O)NCC2CCCO2)nc2scc(-c3ccco3)c2c1=O (stereo not given)	-4	34*	13	19	34*	82*
COc1ccc(N(CC(=O)NCCSc2ccccc2)S(=O)(=O)c2ccccc2)c(OC)c1	-2	-5	4	4	·	·
Cc1ccc(NC(=O)c2cc([N+](=O)[O-])ccc2N2CCOCC2)cc1C	-1	0	32	-2	·	·
O=C(CCN1C(=O)/C(=C\c2ccccc2)SC1=S)Nc1ccc(C(=O)O)cc1	7	-5	-24	10	·	·
O/N=C\c1ccc2noc(-c3ccc(Cl)cc3)c2c1	-2	6	-2	-2	·	·
CC(=O)OC[C@]12CC[C@H]3[C@@](C)(CC[C@H]4C(C)(C)CCC[C@]34C)[C@@H]1CC(C1=CC(=O)OC1O)O2 (stereo not given in full)	86*	100*	·	·	103*	103*
C/C(=N\O)C(=O)NCCN(C)C	-3	2	11	-8	·	·
O=C(C[C@H]1C/C=C\CCCCC(=O)OC[C@H]2CCCN2C1=O)N[C@H](CO)Cc1ccccc1	29	-3	14	-6	·	·
Cc1ccc(C(=O)Nc2nc(-c3ccco3)c(-c3ccco3)s2)o1	44	28*	44	18	17	17*
COc1ccccc1-c1cnc(C(O)c2cccc(CN3CCCCC3)c2)[nH]1 (stereo not given)	12	1	·	·	·	·
Cc1ccc(NC(=O)CN2C(=O)c3ccccc3S2(=O)=O)c(C)c1	-1	10	-5	-1	·	·
SMILES	Granule exo inh	ABHD5-PLIN5 inh	PfGluPho inh	HKDC1 inhibitor	ABHD5-PLIN5 conf	HNF4 split-luc
COc1ccc(-c2noc(CNC(=O)CCCN3C(=O)[C@H]4CC=CC[C@H]4C3=O)n2)cc1	-2	-1	-14	-2	·	·
CCc1nc2sc3ccccc3c(=O)c2c(=O)n1Cc1ccco1	0	24*	12	7	36*	50*
CCOC(=O)c1ccc(CNCc2ccccc2)cc1	4	-1	-2	-8	·	·
COc1ccc(OC)c(NC(=O)c2nc(S(=O)(=O)Cc3ccccc3)ncc2Cl)c1	35	50*	23	10	93*	87*
O=C(/C=C/c1ccccc1Br)c1ccc2c(c1)OCO2	20	0	3	13	·	·
CN=CC1=C(O)c2ccccc2C1=O	-1	0	1	-8	·	·
Cc1sc2nc(SCC(=O)Nc3c(C)n(C)n(-c4ccccc4)c3=O)n(C)c(=O)c2c1C	-1	24*	-8	-2	0	0
